From PubChem BioAssay
This is a sample that favours compounds with a hit; in the whole collection about 3.3% have one here.
SENP8 block-1: blocks the human protease SENP8. Q96LD8. purified SENP8, Z-RLRGG-aminoluciferin cleavage, luminescence. inhibition, % at 10 µM. actives 1.2% (n = 330,000). AID 2540; in the data active means inhibition above about 50%
SENP7 block: inhibitors of human SENP7 protease; AID 434973; inhibition, % at 5 µM; recombinant SENP7, Z-RLRGG-aminoluciferin luminescence, 40 min; Q9BQF6; actives 1.5% (n = 330,000);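 active means inhibition above about 50% at the single test dose, limit read from the data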
SENP1 FRET inh: blocks the human SENP1 SUMO protease catalytic domain | recombinant SENP1 catalytic domain, CyPet-SUMO1-YPet FRET cleavage | inhibition, % at 10 µM | actives 0.21% (n = 360,000) | AID 624204;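 active means inhibition at least 30% at 10 µM, raw YFP signal under a set limit, fluorescence ratio 0.5 to 1.5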
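Material – human SENP1 catalytic domain · Input – SENP1 enzyme, 20 pM final · Compound dosing – single concentration of 10 µM compound, 0.5% DMSO final · Timing – enzyme reaction for 50 min at room temperature, dark · Measured by – FRET fluorescence in CFP and YFP emission channels · Control set – no-enzyme wells low, DMSO-plus-enzyme wells high control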
SENP8 block-2: blocks human SENP8 cleavage of Nedd8 substrate. actives 0.64% (n = 360,000). Q96LD8. inhibition, % at 20 µM. AID 602440. recombinant SENP8, Nedd8 substrate fluorescence; in the data active means inhibition mostly above about 40%, no sharp cut-off; inactive means mostly below about 27%
CendR NRP1 mod: modulators of CendR peptide binding to human neuropilin-1; O14786; FAM-RPARPAR peptide binding to NRP-1, fluorescence polarization; inhibition, % at 25 µM; actives 0.85% (n = 360,000); AID 602438;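 active means inhibition or corrected inhibition above about 18%, plus a signal ratio from 0.5 to 1.5, limit read from the data, passing the limit was not always enough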
Target sequence (O14786 whole entry, looked up): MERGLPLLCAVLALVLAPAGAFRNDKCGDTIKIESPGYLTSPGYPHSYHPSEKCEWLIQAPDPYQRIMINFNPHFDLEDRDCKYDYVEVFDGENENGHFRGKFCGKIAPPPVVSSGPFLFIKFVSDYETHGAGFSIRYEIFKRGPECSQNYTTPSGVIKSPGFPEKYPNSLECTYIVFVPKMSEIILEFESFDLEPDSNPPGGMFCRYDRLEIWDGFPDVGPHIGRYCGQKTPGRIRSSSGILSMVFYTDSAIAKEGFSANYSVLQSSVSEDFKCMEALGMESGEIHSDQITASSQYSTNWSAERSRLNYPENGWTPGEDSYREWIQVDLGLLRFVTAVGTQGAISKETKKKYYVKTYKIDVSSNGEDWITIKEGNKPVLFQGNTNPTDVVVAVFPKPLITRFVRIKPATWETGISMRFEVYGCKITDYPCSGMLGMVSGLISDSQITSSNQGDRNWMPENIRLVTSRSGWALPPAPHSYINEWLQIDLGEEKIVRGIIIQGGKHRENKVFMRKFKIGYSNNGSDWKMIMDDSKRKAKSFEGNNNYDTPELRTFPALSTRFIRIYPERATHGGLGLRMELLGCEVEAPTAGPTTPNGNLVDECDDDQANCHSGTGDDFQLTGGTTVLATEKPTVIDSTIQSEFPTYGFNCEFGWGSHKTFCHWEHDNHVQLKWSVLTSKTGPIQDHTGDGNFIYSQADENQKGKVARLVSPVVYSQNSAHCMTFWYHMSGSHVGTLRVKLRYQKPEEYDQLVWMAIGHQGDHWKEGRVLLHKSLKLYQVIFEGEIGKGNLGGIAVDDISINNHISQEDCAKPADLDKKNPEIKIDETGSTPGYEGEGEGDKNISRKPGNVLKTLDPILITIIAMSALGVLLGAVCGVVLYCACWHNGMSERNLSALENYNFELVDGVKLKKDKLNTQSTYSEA
SENP6 inh: SENP6 protease inhibition; Q9GZR1; inhibition, % at 10 µM; Recombinant SENP6 catalytic domain, aminoluciferin luminescence; AID 2599; actives 1.8% (n = 330,000);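 active means inhibition above about 50% at the single tested dose, limit read from the data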
SENP8 confirm: confirmation of human SENP8 protease inhibitors; actives 40% (n = 6,200); shares compounds with SENP7 block; inhibition, % at 12.5 µM; Recombinant SENP8, Z-RLRGG-aminoluciferin luminescence, 60 min; AID 488912;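 active means mean inhibition across replicates above about 50%, limit read from the data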
SENP6 conf: confirmation of human SENP6 protease inhibitors; shares compounds with SENP7 block; AID 488915; recombinant SENP6, Z-RLRGG-aminoluciferin luminescence; actives 58% (n = 6,200); inhibition, % at 12.5 µM
SENP7 confirm: confirmation of human SENP7 protease inhibitors | shares compounds with SENP7 block | recombinant SENP7, Z-RLRGG-aminoluciferin luminescence, 40 min | inhibition, % at 12.5 µM | actives 69% (n = 6,200) | AID 488917
Casp3 SENP sel: caspase-3 inhibition (SENP selectivity assay) | purified caspase-3, Z-DEVD-aminoluciferin luminescence, 60 min | AID 488918 | shares compounds with SENP7 block | inhibition, % at 12.5 µM | actives 60% (n = 6,200);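 active means mean inhibition above about 50%, limit read from the data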
Luc interf: interferes with luciferase luminescence in SENP counter-screen | shares compounds with SENP7 block | AID 488919 | Pre-incubated SENP8/Z-RLRGG-aminoluciferin, luciferase luminescence interference | actives 39% (n = 6,200) | inhibition, % at 12.5 µM;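 active means mean inhibition above about 50% when retested at one dose, limit read from the data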
Each line names hits and unclear results; the compound was inactive in the other large screens (follow-up assays come after a bar, where shown).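 How the source made its calls, unless noted: active means mean inhibition above about 50% in the one-dose retest (limit read from the data); inactive means the rest.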

COc1ccc2c(c1O)C(=O)c1ccccc1C2=O	none (no result: SENP1 FRET inh, SENP8 block-2, CendR NRP1 mod)
OCCCNc1ncnc2sc3c(c12)CCN(Cc1ccccc1)C3	SENP6 inh 54 | SENP8 confirm inactive | SENP6 conf inactive | SENP7 confirm inactive | Casp3 SENP sel inactive | Luc interf inactive
COc1ccc(-c2cccc(C(=O)Nc3ccc(C)cc3)c2)cc1	none
Cc1cc(=O)[nH]c(N=N/C(=N/Nc2ccc(O)cc2)c2ccccc2)n1	SENP1 FRET inh 48, SENP6 inh 61 | SENP8 confirm inactive | SENP6 conf inactive | SENP7 confirm inactive | Casp3 SENP sel inactive | Luc interf inactive
Cc1ccc(NC(=S)c2ccncc2)c(C)c1	none
Cc1nccc(-c2cc(-c3ccc(Cl)cc3Cl)no2)n1	SENP8 block-1 84, SENP7 block 88, SENP6 inh 89 | SENP8 confirm 73 | SENP6 conf 77 | SENP7 confirm 94 | Casp3 SENP sel 84 | Luc interf inactive
Cc1nonc1C(=O)N/N=C/c1ccc(O)cc1O	SENP7 block 99.6, SENP6 inh 96.9 | SENP8 confirm 97.8 | SENP6 conf 98.3 | SENP7 confirm 102.0 | Casp3 SENP sel 97.6 | Luc interf 96.9
C=CCn1c(NC(=O)c2ccc(Br)o2)c(S(=O)(=O)c2ccccc2)c2nc3ccccc3nc21	SENP6 inh 73 | SENP8 confirm inactive | SENP6 conf inactive | SENP7 confirm inactive | Casp3 SENP sel inactive | Luc interf inactive
Nc1cccc2c1C(=O)N(CCOc1ccccc1F)C2=O	SENP8 block-1 73, SENP7 block 73, SENP6 inh 83 | SENP8 confirm 79 | SENP6 conf 80 | SENP7 confirm 95 | Casp3 SENP sel 79 | Luc interf 83
Cc1ccc(NC(=O)Nc2ccc3c(c2)CCC3)cc1	none
COc1ccc2sc(-c3ccc(N(C)C)cc3)c(C#Cc3cncn3C)c2c1	none
Cc1nc(C(F)(F)F)ccc1C(=O)N1CCC1(C)C(=O)NCc1cccs1 (stereo unspecified)	none (no result: SENP8 block-1, SENP7 block, SENP6 inh)
NS(=O)(=O)c1c(Sc2ccccc2C(=O)O)ccc2ccccc12	SENP7 block 52, SENP6 inh 94 | SENP8 confirm inactive | SENP6 conf inactive | SENP7 confirm inactive | Casp3 SENP sel inactive | Luc interf inactive
CCCn1c(N)c(C(=O)CN2CCN(S(=O)(=O)c3cccc(Cl)c3)CC2)c(=O)[nH]c1=O	none
O=C(N/N=C/C(Cl)=C\c1ccccc1)c1cccs1	SENP8 block-1 52, SENP6 inh 63 | SENP8 confirm inactive | SENP6 conf 59 | SENP7 confirm 85 | Casp3 SENP sel inactive | Luc interf inactive
CC1(C(=O)NC2CCCCCC2)CCN1C(=O)C1(c2ccccc2)CC1 (stereo unspecified)	none (no result: SENP8 block-1, SENP7 block, SENP6 inh)
NC(N)=NC(N)=Nc1cccc2ccccc12	SENP7 block 66.5, SENP6 inh 60.6 | SENP8 confirm inactive | SENP6 conf inactive | SENP7 confirm inactive | Casp3 SENP sel inactive | Luc interf inactive
C[C@H](CO)N1C[C@H](C)[C@@H](CN(C)C(=O)c2ccncc2)OCc2cnnn2CCCC1=O	none (no result: SENP8 block-1, SENP7 block, SENP6 inh)
N#Cc1ccc(S(=O)(=O)N2CCCCC2c2cc(C(=O)NCc3cccnc3)no2)cc1 (stereo unspecified)	none (no result: SENP8 block-1, SENP7 block, SENP6 inh)
CCc1ccc(S(=O)(=O)Nc2cc(SCC(=O)O)c(O)c3ccccc23)cc1	SENP6 inh 73 | SENP8 confirm inactive | SENP6 conf inactive | SENP7 confirm inactive | Casp3 SENP sel inactive | Luc interf inactive
CCCN1C(=O)/C(=C/c2nc3ccccc3c(=O)[nH]2)c2cc(C)ccc21	SENP6 inh 92 | SENP8 confirm inactive | SENP6 conf inactive | SENP7 confirm inactive | Casp3 SENP sel inactive | Luc interf inactive
O=C1NC[C@H](Cc2ccccc2)N(CC2CCN(CCC34CC5CC(CC(C5)C3)C4)CC2)C1=O	none (no result: SENP8 block-1, SENP7 block, SENP6 inh)
CC(C)(C)C(=O)Nc1ccc(N=Nc2ccccc2)cc1	SENP7 block 64 | SENP8 confirm inactive | SENP6 conf 61 | SENP7 confirm 91 | Casp3 SENP sel 59 | Luc interf inactive
CCOC(=O)Nc1nc2ccccc2s1	none
O=C(Nc1ccc(OC(F)F)c(Cl)c1)c1cccc(OC(F)F)c1	SENP6 inh 62 | SENP8 confirm 52 | SENP6 conf inactive | SENP7 confirm 76 | Casp3 SENP sel inactive | Luc interf 65
Nc1nnc(-c2cccc(F)c2)s1	none
O=C(C=Cc1ccc2c(c1)OCO2)c1ccccc1	none (no result: SENP8 block-1, SENP7 block, SENP6 inh)
CCCCCCCCN1C(=O)[C@H](CC(=O)NCc2cccc3ccccc23)C[C@@]2(C(=O)OC)CC(C)(C)CC=C12	none (no result: SENP8 block-1, SENP7 block, SENP6 inh)
O=c1/c(=C/c2ccc(O)cc2)sc2n1CCCN=2	SENP8 block-1 80.3, SENP7 block 63.5, SENP6 inh 85.9 | SENP8 confirm 86.2 | SENP6 conf 84.4 | SENP7 confirm 95.6 | Casp3 SENP sel 88.4 | Luc interf 84.0
O=C1C2C3C=CC(CC3)C2C(=O)N1/N=C/c1ccc(O)cc1 (stereo unspecified)	none
CCN(CC)c1ccc(NC(=O)COC(=O)c2cccs2)cc1	SENP7 block 56, SENP6 inh 53 | SENP8 confirm inactive | SENP6 conf inactive | SENP7 confirm 62 | Casp3 SENP sel inactive | Luc interf inactive
CCCn1c(/C=C/c2ccccc2)nc2ccccc21	SENP8 block-1 62.5, SENP7 block 70.3, SENP6 inh 72.0 | SENP8 confirm 85.9 | SENP6 conf 84.5 | SENP7 confirm 94.9 | Casp3 SENP sel 74.7 | Luc interf 80.9
N#Cc1c(/N=C/c2cccs2)sc2c1CCCCC2	SENP8 block-1 92.4, SENP7 block 97.1, SENP6 inh 75.6 | SENP8 confirm 91.1 | SENP6 conf 93.8 | SENP7 confirm 95.6 | Casp3 SENP sel 87.4 | Luc interf inactive
